For series [1], the system named is U-87 MG. Kind of series: Induction of intracellular Ca2+ level in human U87MG cells at 1 to 100 uM by Fura-2 AM dye-based assay relative to trifluoperazine. The series is classed as functional, U-87MG ATCC. The procedure, abridged: (§1)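 U87MG cells or neural stem cells (NSCs) were loaded with 5 μM Fura-2 AM plus 1 μM pluronic acid for 40 min at room temperature. Recording was in HEPES-buffered saline at pH 7.3 with 2 mM CaCl₂. Compounds were applied by bath at 1, 3, 10, 30 or 100 μM. Emission at 510 nm was imaged under 340/380 nm excitation, and the ratio was calculated. Peak amplitude was taken relative to the 0–50 s baseline. Dose–response curves gave EC₅₀ and efficacy.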

Series [2] concerns U-87 MG. Put plainly: Induction of intracellular Ca2+ level in human U87MG cells at 100 uM by Fura-2 AM dye-based assay relative to trifluoperazine. The series is classed as functional, cell-based. The following applies: U-87MG ATCC. The procedure, abridged: as §1
The subject of series [3] is U-87 MG. Kind of series: Induction of intracellular Ca2+ level in human U87MG cells by Fura-2 AM dye-based assay. The format is functional, cell-based, U-87MG ATCC. The procedure, abridged: as §1
The subject of series [4] is NSC. Kind of series: Induction of intracellular Ca2+ level in human NSC cells at 100 uM by Fura-2 AM dye-based assay. The series is classed as cell-based. The procedure, abridged:
as §1

For series [5], the system named is U-87 MG. Kind of series: Cytotoxicity against human U87MG cells assessed as reduction in cell viability after 24 hrs by MTT assay. The format is functional, cell-based, U-87MG ATCC. The procedure, abridged: (§2)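 Cells were grown in DMEM with 10% FBS and penicillin/streptomycin at 37 °C and 5% CO₂, and used up to passage 20. They were seeded at 1.5 × 10³ cells/well, allowed to attach for 24 h, then treated with vehicle or compound diluted in complete medium for 24 h. MTT reagent was added for 2 h. Viability is expressed relative to cell numbers at initial time. n = 16; one-way ANOVA.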
Background: Tetrazolium assays rely on reduction of a dye to a coloured formazan, in cell work by metabolically active cells.

The nature of series [6]: Cytotoxicity against human GBL28 cells assessed as reduction in cell viability after 24 hrs by MTT assay. The format is functional, cell-based. The procedure, abridged:
as §2

Series [7] has as its system NSC. Put plainly: Cytotoxicity against human NSC cells assessed as reduction in cell viability after 24 hrs by MTT assay. The series is classed as cell-based. The procedure, abridged: as §2
Series [8] concerns U-87 MG. Put plainly: Cytotoxicity against human U87MG cells assessed as reduction in cell viability at 1 to 20 uM after 24 hrs by MTT assay relative to control. The format is functional, U-87MG ATCC. The procedure, abridged: as §2
Series [9] can be described thus: Cytotoxicity against human GBL28 cells assessed as reduction in cell viability at 1 to 20 uM after 24 hrs by MTT assay relative to control. The format is functional. The procedure, abridged: as §2
The test system of series [10] is NSC. Put plainly: Cytotoxicity against human NSC cells assessed as reduction in cell viability at 1 to 20 uM after 24 hrs by MTT assay relative to control. The format is cell-based. The procedure, abridged: as §2
The subject of series [11] is U-87 MG. Kind of series: Potency index, ratio of trifluoperazine IC50 to test compound IC50 for human U87MG cells. The series is classed as functional, U-87MG ATCC.
A short description of series [12]: Potency index, ratio of trifluoperazine IC50 to test compound IC50 for human GBL28 cells. The series is classed as functional.
For series [13], the system named is U-87 MG. Put plainly: Induction of intracellular Ca2+ level in human U87MG cells at 1 to 100 uM by Fura-2 AM dye-based assay relative to control. The series is classed as functional, U-87MG ATCC. The procedure, abridged:
as §1

Series [14] concerns NSC. Put plainly: Induction of intracellular Ca2+ level in human NSC cells at 1 to 100 uM by Fura-2 AM dye-based assay relative to control. The format is cell-based. The following applies: read-out: Efficacy. The procedure, abridged: as §1
Series [15] in a line: Selectivity ratio of efficacy for induction of intracellular Ca2+ level in human U87MG cells at 1 to 100 uM to efficacy for induction of intracellular Ca2+ level in human NSC cells at 1 to 100 uM. The series is classed as functional.
The subject of series [16] is U-87 MG. Kind of series: Antitumor activity against human U87MG cells xenografted in BALB/c mouse assessed as reduction in tumor size at 5 mg/kg/day, ip administered for 21 days with 24 hrs resting period followed by treatment discontinuation till day 39 by hematoxylin and eosin staining based confocal microscopic analysis relative to control. The arrangement: scale not given: the % may be the effect or the level left. The format is functional, U-87MG ATCC. The procedure, abridged: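 Athymic BALB/c nu/nu mice given intracranial U87MG cells (2.5 × 10⁵ cells in 5 μL) into the left frontal lobe (2 mm lateral from bregma, 0.5 mm anterior, 3.5 mm deep). Treatment began on day 3: 5 mg/kg/day i.p., or 0.9% saline for controls (n = 10 each). Dosing ran 21 days, then stopped until day 39. Brains were fixed in 4% PFA, paraffin-embedded, cut at 5 μm and H&E-stained. Tumor volume = [major axis × (minor axis)²]/2.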
For orientation: In xenograft studies the graft and the host belong to different species.

Series [17] concerns U-87 MG. Kind of series: Antitumor activity against human U87MG cells xenografted in BALB/c mouse assessed as increase in mouse survival at 5 mg/kg, ip administered for 21 days with 24 hrs resting period followed by treatment discontinuation and measured on day 39. The series is classed as functional, U-87MG ATCC. The procedure, abridged: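 Orthotopic model in athymic BALB/c nu/nu mice: U87MG cells (2.5 × 10⁵ in 5 μL) injected into the left frontal lobe (2 mm lateral to bregma, 0.5 mm anterior, 3.5 mm deep). From day 3, drug was given i.p. at 5 mg/kg/day or 0.9% saline to controls (n = 10 each) for 21 days. Mice were monitored daily and sacrificed when moribund; survival curves were compared by log-rank test.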

Series [18] deals with Mus musculus. Kind of series: Toxicity in BALB/c mouse xenografted with human U87MG cells assessed as effect on behavioral changes at 5 mg/kg/day, ip administered for 21 days with 24 hrs resting period followed by treatment discontinuation till day 39. The series is classed as organism-based. The following applies: in vivo. The procedure, abridged: (§3)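 Same U87MG orthotopic xenograft mice: 5 mg/kg/day i.p. from day 3 for 21 days, or saline (n = 10 each), with dosing stopped until day 39. Mice were checked daily for general appearance, behavioral changes and neurologic deficits, including parkinsonism and extrapyramidal signs.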

In series [19] the test system is Mus musculus. Put plainly: Toxicity in BALB/c mouse xenografted with human U87MG cells assessed as induction of neurologic deficits at 5 mg/kg/day, ip administered for 21 days with 24 hrs resting period followed by treatment discontinuation till day 39. The format is organism-based. As to conditions: in vivo. The procedure, abridged:
as §3

Series [20] concerns Mus musculus. Put plainly: Toxicity in BALB/c mouse xenografted with human U87MG cells assessed as effect on general appearance at 5 mg/kg/day, ip administered for 21 days with 24 hrs resting period followed by treatment discontinuation till day 39. The series is classed as organism-based. The following applies: in vivo. The procedure, abridged:
as §3

Active and inactive are the calls of the source. No cut-off for these calls is given here.

As for `FC(F)(F)c1ccc2c(c1)N(CCCCN1CCC(N3CCOCC3)CC1)c1ccccc1S2`, the Activity is reported as 120% in the series with U-87 MG [1] and “Non-Toxic” in the series on NSC [4]. The result in the series with U-87 MG [2] was Active. The same compound had an EC50 in the series with U-87 MG [3] of 19.9 µM. Further, the IC50 turned out to be 7.1 µM with U-87 MG [5], 6.5 µM in series [6] and 5.6 µM in the series on NSC [7]. In addition, the results for the Efficacy (in the series with U-87 MG [8]; in [9]; with NSC [10]) were 82%, 85% and 21%, respectively.
On to `FC(F)(F)c1ccc2c(c1)N(CCCCN1CCC(N3CCCCC3)CC1)c1ccccc1S2`, for which the Activity with U-87 MG [1] was 123%; in the series on NSC [4], “Non-Toxic”. Also, the result in the series with U-87 MG [2] was Active. Besides, a half-maximal response in the series on U-87 MG [3] (EC50) required 6.7 µM. Besides, the results for the concentration for half-maximal inhibition (IC50) (in the series with U-87 MG [5]; in [6]; with NSC [7]) were 2.2 µM, 2.1 µM and 3.1 µM, respectively. For the same compound, the Efficacy in the series on U-87 MG [8] was 82%; in [9] it was 85%; in the series with NSC [10], 43%. For the same compound, the “Ratio IC50” value (in the series on U-87 MG [11]; in series [12]) was 4 - 5 throughout.
As for `CSc1ccc2c(c1)N(CCCN1CCC(C)CC1)c1ccccc1S2`, the Activity in the series with U-87 MG [1] was 76%.
Still for that read-out and setting: to `CN1CCCN(CCCCN2c3ccccc3Sc3ccc(C(F)(F)F)cc32)CC1` belongs 107%; to `CC1CCN(CCCCN2c3ccccc3Sc3ccc(F)cc32)CC1`, 110%; to `CC1CCN(CCCN2c3ccccc3Sc3ccc(C(F)(F)F)cc32)CC1`, 83%.
Same read-out and setting: next, `FC(F)(F)c1ccc2c(c1)N(CCCCN1CCN(c3ccccc3)CC1)c1ccccc1S2`: 94%.
`CN1CCN(CCCN2c3ccccc3Sc3ccc(C(F)(F)F)cc32)CC1` [TRIFLUOPERAZINE] yielded an EC50 with U-87 MG [3] of 13.5 µM. Besides, the Activity entry in the series on NSC [4] is “Non-Toxic”. In addition, the values for the concentration for half-maximal inhibition (IC50) (in the series with U-87 MG [5]; in series [6]; in the series on NSC [7]) were 9.9 µM, 10.2 µM and 10.1 µM, respectively. The Efficacy with U-87 MG [8] stood at 82%; in series [9], 85%; with NSC [10], 21%; in the series on U-87 MG [13], 79%.
For `CC1CCN(CCCN2c3ccccc3Sc3ccc(Cl)cc32)CC1`, in the series on U-87 MG [1], the Activity is 88%.
Same read-out and setting: to `Clc1ccc2c(c1)N(CCCCN1CCC(N3CCCC3)CC1)c1ccccc1S2` belongs 101%.
On to `FC(F)(F)c1ccc2c(c1)N(CCCCN1CCC(N3CCCC3)CC1)c1ccccc1S2`, for which the Activity with U-87 MG [1] is on record as 134%; in the series with NSC [4], “Non-Toxic”; in the series with U-87 MG [16], 88%; in the series with Mus musculus [18], “Non-Toxic”; in the series on Mus musculus [19] it was “Non-Toxic”; in the series with Mus musculus [20] it was “Non-Toxic”. Besides, in the series with U-87 MG [2], the result was Active. The EC50 with U-87 MG [3] stood at 6.2 µM. Further, the Emax in the series on NSC [14] worked out at 50%. In addition, in [15], the Ratio was determined as 2. Also, the IC50 with U-87 MG [5] was determined as 2.3 µM; in series [6], 2.2 µM; in the series with NSC [7], 3.2 µM. Also, the Efficacy was determined as 82% with U-87 MG [8], 85% in [9], 45% in the series with NSC [10] and 100% in the series with U-87 MG [13]. For the same compound, the “Ratio IC50” value (with U-87 MG [11]; in series [12]) was 4 - 5 throughout. For the same compound, in the series on U-87 MG [17], the Survival was 6 days.
For `CC1CCN(CCCCN2c3ccccc3Sc3ccc(C(F)(F)F)cc32)CC1`, the Activity in the series on U-87 MG [1] is 93%.
In turn, `FC(F)(F)c1ccc2c(c1)N(CCCN1CCNCC1)c1ccccc1S2` gave an Activity in the series on U-87 MG [1] of 108%.
Regarding `FC(F)(F)c1ccc2c(c1)N(CCCN1CCC(N3CCCC3)CC1)c1ccccc1S2`, the Activity with U-87 MG [1] amounted to 72%.
In turn, `CSc1ccc2c(c1)N(CCCCN1CCC(C)CC1)c1ccccc1S2` came in with an Activity with U-87 MG [1] of 72%.

By EC50 is commonly meant the midpoint of the concentration-response curve. One may read the IC50 as the concentration that inhibits the measured activity by half.

Source of the values: ChEMBL document CHEMBL4229388, “Repositioning of the antipsychotic trifluoperazine: Synthesis, biological evaluation and in silico study of trifluoperazine analogs as anti-glioblastoma agents” (Eur J Med Chem, 2018).
